Data set [1] in a line: Antimetastatic activity against human HeLaB cells assessed as inhibition of cell motility at 25 uM after 24 hrs relative to control. It is filed as functional. Also noted: scale not given: the % may be the effect or the level left. The essentials: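 HeLa B cervix carcinoma cells were exposed to 25 µM compound or to culture medium alone for 24 h in a wound-migration (cell motility) assay. Cells migrating into the wound area were scored, and motility was expressed as % of the medium-only control (100%).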

The nature of data set [2]: Cytotoxicity against human HSF cells assessed as cell viability at 50 uM after 24 hrs by MTT assay relative to control. The format is cell-based. The settings on record: read-out: Activity. Put shortly:
(§1)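 Primary skin fibroblasts were obtained by trypsinizing a healthy forearm skin fragment and grown in DMEM with 10% FBS, penicillin and streptomycin at 37 °C, 5% CO2. Cells were plated at 1 × 10⁵ per well to confluence, then exposed for 24 h to 1, 50 or 100 µM compound diluted from DMSO. MTT viability was read at 570 nm as % of medium control, mean SD of at least three independent measurements.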
For orientation: Formazan colour is commonly taken as a measure of viable cells.

The nature of data set [3]: Cytotoxicity against human HSF cells assessed as cell viability at 1 uM after 24 hrs by MTT assay relative to control. It is filed as cell-based. The settings on record: read-out: Activity. Put shortly:
as §1

A short description of data set [4]: Cytotoxicity against human HSF cells assessed as cell viability at 100 uM after 24 hrs by MTT assay relative to control. The note with it: read-out: Activity. It is filed as cell-based. Put shortly: as §1
Data set [5] relates to RPMI-8226. Description: Antitumor activity against human RPMI8226 cells assessed as cell viability at 50 uM after 24 hrs by MTT assay relative to control. The format is functional. The note with it: RPMI-8226, 24 h, read-out: Activity. Put shortly: (§2)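 RPMI 8226 peripheral blood myeloma cells were treated with 1, 50 or 100 µM compound (DMSO stock diluted into medium) for 24 h. Viability was measured by MTT reduction (SDI test), with solubilized formazan read at 570 nm. Results are % of medium-alone control, mean SD of at least three independent measurements.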

Data set [6] concerns RPMI-8226. Description: Antitumor activity against human RPMI8226 cells assessed as cell viability at 1 uM after 24 hrs by MTT assay relative to control. The note with it: RPMI-8226, 24 h, read-out: Activity. It is filed as functional. Put shortly: as §2
The test system of data set [7] is RPMI-8226. The data set is described as follows: Antitumor activity against human RPMI8226 cells assessed as cell viability at 100 uM after 24 hrs by MTT assay relative to control. It is filed as functional. The note with it: RPMI-8226, 24 h, read-out: Activity. Put shortly:
as §2

`O=c1c(-c2ccccc2)nnc2n1CCN2c1ccc(Cl)cc1`: in data set [1], the Activity came to 50%. In data set [2], the viability at 24 h, 50 µM is 96%. Further, the viability at 24 h, 1 µM in data set [3] turned out to be 104%. Moreover, the viability at 24 h, 100 µM in data set [4] is 102%. For the same molecule, in data set [5], the viability at 50 µM stood at 56%. Further, in data set [6], the viability at 1 µM is 101%. For the same molecule, the viability at 100 µM in data set [7] is 39%.

Regarding `O=c1c(-c2ccccc2)nnc2n1CCN2c1cc(Cl)ccc1Cl`, the Activity in data set [1] was found to be 103%. The viability at 24 h, 50 µM in data set [2] worked out at 31%. Further, the viability at 24 h, 1 µM in data set [3] worked out at 87%. Moreover, the viability at 24 h, 100 µM in data set [4] was 17%. In data set [5], the viability at 50 µM is 43%. For the same molecule, the viability at 1 µM in data set [6] stood at 109%. Moreover, in data set [7], the viability at 100 µM was 41%.

With `O=c1c(-c2ccccc2)nnc2n1CCN2c1cccc(Cl)c1`, the Activity in data set [1] was 52%. In addition, the viability at 24 h, 50 µM in data set [2] was 85%. The viability at 24 h, 1 µM in data set [3] was determined as 108%. Further, in data set [4], the viability at 24 h, 100 µM was determined as 88%. Besides, in data set [5], the viability at 50 µM amounted to 70%. Moreover, the viability at 1 µM in data set [6] amounted to 105%. In addition, in data set [7], the viability at 100 µM was 60%.

In the case of `Cc1cccc(N2CCn3c2nnc(-c2ccccc2)c3=O)c1`, the Activity in data set [1] is reported as 68%. For the same molecule, the viability at 24 h, 50 µM in data set [2] stood at 94%. In data set [3], the viability at 24 h, 1 µM stood at 100%. Also, the viability at 24 h, 100 µM in data set [4] was determined as 88%. In addition, in data set [5], the viability at 50 µM was found to be 79%. Besides, the viability at 1 µM in data set [6] was 107%. The viability at 100 µM in data set [7] is 71%.

As to `O=c1c(-c2ccccc2)nnc2n1CCN2c1ccc(Cl)c(Cl)c1`, in data set [1], the Activity is 90%. For the same molecule, the viability at 24 h, 50 µM in data set [2] amounted to 48%. Moreover, in data set [3], the viability at 24 h, 1 µM stood at 93%. Besides, the viability at 24 h, 100 µM in data set [4] stood at 47%. For the same molecule, in data set [5], the viability at 50 µM came out at 69%. Also, the viability at 1 µM in data set [6] is 108%. Besides, the viability at 100 µM in data set [7] was 58%.

As for `O=c1c(-c2ccccc2)nnc2n1CCN2c1ccccc1Cl`, the Activity in data set [1] was found to be 59%. In addition, the viability at 24 h, 50 µM in data set [2] was found to be 104%. For the same molecule, in data set [3], the viability at 24 h, 1 µM was 108%. The viability at 24 h, 100 µM in data set [4] stood at 104%. The viability at 50 µM in data set [5] is 103%. Further, in data set [6], the viability at 1 µM was 103%. For the same molecule, in data set [7], the viability at 100 µM stood at 101%.

Consider `COc1ccc(N2CCn3c2nnc(-c2ccccc2)c3=O)cc1`, for which the Activity in data set [1] is listed as 59%. In addition, the viability at 24 h, 50 µM in data set [2] was 64%. In addition, in data set [3], the viability at 24 h, 1 µM came to 88%. Besides, the viability at 24 h, 100 µM in data set [4] is 73%. In addition, the viability at 50 µM in data set [5] came to 57%. Further, the viability at 1 µM in data set [6] was 106%. For the same molecule, the viability at 100 µM in data set [7] was 43%.

Values taken from ChEMBL document CHEMBL1155302, “Crystal structure, antitumour and antimetastatic activities of disubstituted fused 1,2,4-triazinones” (Bioorg Med Chem Lett, 2009).
